Experimental data from ChEMBL document CHEMBL4304816, “A Novel Biphenyl-based Chemotype of Retinoid X Receptor Ligands Enables Subtype and Heterodimer Preferences” (ACS Med Chem Lett, 2019).
Values after ≈ are worked out from the molar mass of the structure shown. Blank lines part the entries; values can stand above or below the molecule they belong to. Active and inactive are the calls of the source. The calls are words filed in the database; no cut-off is given here.

Legend:
[1] = target: T1, Retinoic acid receptor RXR-beta (Homo sapiens) (UniProt P28702); experiment: Agonist activity at Gal4-LBD fused RXRbeta (unknown origin) expressed in HEK293T cells at 0.1 to 3 uM after 14 to 16 hrs in presence of RXR antagonist HX531 by dual-Glo luciferase reporter gene assay; format: cell-based
T1 sequence (whole entry): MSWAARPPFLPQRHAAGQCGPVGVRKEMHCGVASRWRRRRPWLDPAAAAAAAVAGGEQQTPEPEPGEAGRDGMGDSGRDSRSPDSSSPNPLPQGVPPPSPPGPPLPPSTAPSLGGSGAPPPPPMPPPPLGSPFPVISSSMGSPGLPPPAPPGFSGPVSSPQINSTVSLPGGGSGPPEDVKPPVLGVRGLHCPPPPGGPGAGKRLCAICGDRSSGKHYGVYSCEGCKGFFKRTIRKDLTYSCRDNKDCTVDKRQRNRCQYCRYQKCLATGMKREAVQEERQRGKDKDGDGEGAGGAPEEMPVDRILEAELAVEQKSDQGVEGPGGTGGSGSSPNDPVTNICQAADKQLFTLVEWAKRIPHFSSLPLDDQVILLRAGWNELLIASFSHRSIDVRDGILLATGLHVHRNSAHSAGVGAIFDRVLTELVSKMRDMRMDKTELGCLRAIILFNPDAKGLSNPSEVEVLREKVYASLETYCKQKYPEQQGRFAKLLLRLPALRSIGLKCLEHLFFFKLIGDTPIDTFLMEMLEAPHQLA

[2] = target: T2, Retinoic acid receptor RXR-alpha (Homo sapiens, UniProt P19793); experiment: Agonist activity at Gal4-LBD fused RXRalpha (unknown origin) expressed in HEK293T cells after 14 to 16 hrs by dual-Glo luciferase assay; format: cell-based
T2 sequence (P19793 whole entry): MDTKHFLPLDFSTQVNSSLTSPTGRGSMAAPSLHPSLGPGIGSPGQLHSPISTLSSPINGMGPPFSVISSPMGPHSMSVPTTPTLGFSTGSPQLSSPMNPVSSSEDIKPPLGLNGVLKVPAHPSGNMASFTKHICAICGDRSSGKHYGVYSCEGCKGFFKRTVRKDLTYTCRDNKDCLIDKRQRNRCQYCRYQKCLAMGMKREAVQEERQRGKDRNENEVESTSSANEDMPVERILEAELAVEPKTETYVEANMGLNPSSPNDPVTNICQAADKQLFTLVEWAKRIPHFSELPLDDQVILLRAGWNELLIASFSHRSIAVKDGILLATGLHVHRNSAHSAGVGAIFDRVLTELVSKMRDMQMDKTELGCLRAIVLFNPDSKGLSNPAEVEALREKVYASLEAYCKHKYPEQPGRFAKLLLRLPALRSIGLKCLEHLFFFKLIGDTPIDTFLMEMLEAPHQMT
Summary of the method: (§1)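 Gal4-hybrid RXRα/β/γ reporter gene assays in HEK293T cells. Fold activation is the maximal fold activation versus 0.1% DMSO.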

[3] = target: T3, Retinoic acid receptor RXR-beta (Homo sapiens, UniProt P28702); experiment: Agonist activity at Gal4-LBD fused RXRbeta (unknown origin) expressed in HEK293T cells after 14 to 16 hrs by dual-Glo luciferase assay; format: cell-based; summary of the method: as §1
T3 sequence (P28702 whole entry): T1 sequence (whole entry)

[4] = target: T4, Retinoic acid receptor RXR-gamma (Homo sapiens) (UniProt P48443); experiment: Agonist activity at Gal4-LBD fused RXRgamma (unknown origin) expressed in HEK293T cells at 0.1 to 3 uM after 14 to 16 hrs in presence of RXR antagonist HX531 by dual-Glo luciferase reporter gene assay; format: cell-based
T4 sequence (whole entry): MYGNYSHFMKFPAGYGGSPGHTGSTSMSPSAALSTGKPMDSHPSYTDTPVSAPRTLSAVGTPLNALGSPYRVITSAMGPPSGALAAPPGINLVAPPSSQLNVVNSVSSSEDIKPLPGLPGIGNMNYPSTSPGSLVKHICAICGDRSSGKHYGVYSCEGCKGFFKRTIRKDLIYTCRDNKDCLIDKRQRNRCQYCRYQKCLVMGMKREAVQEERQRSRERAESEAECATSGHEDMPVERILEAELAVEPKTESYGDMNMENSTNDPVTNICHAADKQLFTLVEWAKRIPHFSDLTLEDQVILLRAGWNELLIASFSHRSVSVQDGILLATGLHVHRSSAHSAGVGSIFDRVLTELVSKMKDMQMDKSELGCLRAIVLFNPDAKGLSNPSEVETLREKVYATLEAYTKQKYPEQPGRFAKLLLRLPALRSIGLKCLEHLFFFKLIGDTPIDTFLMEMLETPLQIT

Homo sapiens [5] = organism: Homo sapiens; experiment: Agonist activity at full-length human PPARgamma/RXR expressed in HEK293T cells at 5 uM after 14 to 16 hrs by dual-glo luciferase reporter gene assay relative to untreated control; format: cell-based
Summary of the method: (§2)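 RXR:LXR or RXR:PPARγ heterodimer reporter assay with test compound alone. Activation expressed relative to 0.1% DMSO vehicle. Three independent experiments, each in duplicate; mean reported.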

[6] = target: T5, Retinoic acid receptor RXR-gamma (Homo sapiens, UniProt P48443); experiment: Agonist activity at Gal4-LBD fused RXRgamma (unknown origin) expressed in HEK293T cells after 14 to 16 hrs by dual-Glo luciferase assay; format: cell-based; summary of the method: as §1
T5 sequence (P48443 whole entry): T4 sequence (whole entry)

[7] = Agonist activity at full-length human RXR/LXR expressed in HEK293T cells at 5 uM after 14 to 16 hrs in presence of 1 uM T0901317 by dual-glo luciferase reporter gene assay relative to T0901317; format: cell-based; conditions: HEK-293T, read-out: Activity
Summary of the method: (§3)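 Synergy format: the test compound was co-applied with the partner-receptor reference agonist at 1 μM, either T0901317 (RXR:LXR) or rosiglitazone (RXR:PPARγ). Relative synergistic activation was derived from three independent experiments, each in duplicate; mean reported.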

[8] = Agonist activity at full-length human RXR/LXR expressed in HEK293T cells at 5 uM after 14 to 16 hrs by dual-glo luciferase reporter gene assay relative to untreated control; format: cell-based; conditions: HEK-293T, read-out: Activity; summary of the method: as §2
[9] = target: T6, Retinoic acid receptor RXR-alpha (Homo sapiens) (UniProt P19793); experiment: Agonist activity at Gal4-LBD fused RXRalpha (unknown origin) expressed in HEK293T cells at 0.1 to 3 uM after 14 to 16 hrs in presence of RXR antagonist HX531 by dual-Glo luciferase reporter gene assay; format: cell-based
T6 sequence (whole entry): T2 sequence (P19793 whole entry)

Homo sapiens [10] = organism: Homo sapiens; experiment: Agonist activity at full-length human PPARgamma/RXR expressed in HEK293T cells at 5 uM after 14 to 16 hrs in presence of 1 uM rosiglitazone by dual-glo luciferase reporter gene assay relative to rosiglitazone; format: cell-based; summary of the method: as §3
Homo sapiens [11] = organism: Homo sapiens; experiment: Agonist activity at full-length human PPARgamma/RXR expressed in HEK293T cells at 10 uM after 14 to 16 hrs by dual-glo luciferase reporter gene assay relative to untreated control; format: cell-based
Summary of the method: (§4)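 RXR:PPARγ heterodimer reporter assay in HEK293T cells with test compound alone. Mean relative activation is taken versus 0.1% DMSO, from three independent experiments each run in duplicate.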

[12] = Solubility of compound at 3 mg after 24 hrs by HPLC analysis; format: physicochemical
[13] = Agonist activity at full-length human RXR/LXR expressed in HEK293T cells at 10 uM after 14 to 16 hrs in presence of 1 uM T0901317 by dual-glo luciferase reporter gene assay relative to T0901317; format: cell-based; conditions: HEK-293T, read-out: Activity; summary of the method: as §3
[14] = Agonist activity at full-length human RXR/LXR expressed in HEK293T cells at 10 uM after 14 to 16 hrs by dual-glo luciferase reporter gene assay relative to untreated control; format: cell-based; conditions: HEK-293T, read-out: Activity; summary of the method: as §2
Homo sapiens [15] = organism: Homo sapiens; experiment: Agonist activity at full-length human PPARgamma/RXR expressed in HEK293T cells at 10 uM after 14 to 16 hrs in presence of 1 uM rosiglitazone by dual-glo luciferase reporter gene assay relative to rosiglitazone; format: cell-based
Summary of the method: (§5)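 RXR:PPARγ heterodimer reporter assay run with reference PPARγ agonist rosiglitazone (1 μM) co-applied. Read-out is mean relative synergistic activation, from three independent experiments each run in duplicate.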

[16] = Metabolic stability in Wistar rat liver microsomes at 10 uM preincubated for 5 mins followed by microsomes addition in presence of NADPH measured up to 60 mins by HPLC analysis; format: ADME, Microsome; conditions: 1 h
Homo sapiens [17] = organism: Homo sapiens; experiment: Agonist activity at full-length human PPARgamma/RXR expressed in HEK293T cells at 25 uM after 14 to 16 hrs by dual-glo luciferase reporter gene assay relative to untreated control; format: cell-based; summary of the method: as §4
[18] = Agonist activity at full-length human RXR/LXR expressed in HEK293T cells at 25 uM after 14 to 16 hrs by dual-glo luciferase reporter gene assay relative to untreated control; format: cell-based; conditions: HEK-293T, read-out: Activity; summary of the method: as §2
[19] = Agonist activity at full-length human RXR/LXR expressed in HEK293T cells at 25 uM after 14 to 16 hrs in presence of 1 uM T0901317 by dual-glo luciferase reporter gene assay relative to T0901317; format: cell-based; conditions: HEK-293T, read-out: Activity; summary of the method: as §3
[20] = target: T4, Retinoic acid receptor RXR-gamma (Homo sapiens); experiment: Agonist activity at Gal4-LBD fused RXRgamma (unknown origin) expressed in HEK293T cells at 30 uM after 14 to 16 hrs by dual-Glo luciferase assay; format: cell-based
[21] = Agonist activity at full-length human RXR/LXR expressed in HEK293T cells at 1 uM after 14 to 16 hrs by dual-glo luciferase reporter gene assay relative to untreated control; format: cell-based; conditions: HEK-293T, read-out: Activity; summary of the method: as §2
Homo sapiens [22] = organism: Homo sapiens; experiment: Agonist activity at full-length human PPARgamma/RXR expressed in HEK293T cells at 0.3 uM after 14 to 16 hrs in presence of 1 uM rosiglitazone by dual-glo luciferase reporter gene assay relative to rosiglitazone; format: cell-based; summary of the method: as §5
Homo sapiens [23] = organism: Homo sapiens; experiment: Agonist activity at full-length human PPARgamma/RXR expressed in HEK293T cells at 0.3 uM after 14 to 16 hrs by dual-glo luciferase reporter gene assay relative to untreated control; format: cell-based; summary of the method: as §4
[24] = Agonist activity at full-length human RXR/LXR expressed in HEK293T cells at 0.3 uM after 14 to 16 hrs by dual-glo luciferase reporter gene assay relative to untreated control; format: cell-based; conditions: HEK-293T, read-out: Activity; summary of the method: as §2
[25] = Agonist activity at full-length human RXR/LXR expressed in HEK293T cells at 0.3 uM after 14 to 16 hrs in presence of 1 uM T0901317 by dual-glo luciferase reporter gene assay relative to T0901317; format: cell-based; conditions: HEK-293T, read-out: Activity; summary of the method: as §3
Homo sapiens [26] = organism: Homo sapiens; experiment: Agonist activity at full-length human RXR/PPARgamma expressed in HEK293T cells at 1 uM after 14 to 16 hrs by dual-glo luciferase reporter gene assay relative to untreated control; format: cell-based; summary of the method: as §2

- Activity [1]: inactive
- EC50 [2]: 470 nM
- EC50 [3]: 800 nM
- Activity [4]: inactive
- EC50 [6]: 3300 nM
- Activity [9]: inactive
SMILES: CC(C)(C)c1cc(-c2ccc(CC(=O)O)cc2)cc(C(C)(C)C)c1
- Activity (Homo sapiens [5]): 173%
- activity at 5 µM [7]: 82%
- activity at 5 µM [8]: 89%
- Activity (Homo sapiens [10]): 108%

- Activity [1]: inactive
- EC50 [2]: 80 nM
- solubility at 24 h [12]: 1.15 µg/mL (≈ 3.3 µM)
- EC50 [3]: 150 nM
- Activity [4]: inactive
- EC50 [6]: 220 nM
- Activity [9]: inactive
- Stability [16]: Stable
SMILES: O=C(O)Cc1ccc(-c2cc(C(F)(F)F)cc(C(F)(F)F)c2)cc1
- Activity (Homo sapiens [11]): 267%
- activity at 10 µM [13]: 127%
- activity at 10 µM [14]: 132%
- Activity (Homo sapiens [15]): 154%

- EC50 [2]: 15500 nM
- EC50 [3]: 13100 nM
- Activity [20]: inactive
SMILES: O=C(O)c1cccc(-c2cc(Cl)cc(Cl)c2)c1
- Activity (Homo sapiens [17]): 82%
- activity at 25 µM [18]: 67%
- activity at 25 µM [19]: 42%

- solubility at 24 h [12]: 0.3 µg/mL (≈ 0.861 µM)
SMILES: C=C(c1ccc(C(=O)O)cc1)c1cc2c(cc1C)C(C)(C)CCC2(C)C [BEXAROTENE]
- Activity (Homo sapiens [22]): 423%
- Activity (Homo sapiens [23]): 330%
- activity at 0.3 µM [24]: 200%
- activity at 0.3 µM [25]: 665%

The remaining lines, values behind:

SMILES: O=S(=O)(c1ccccc1)N(CC(F)(F)F)c1ccc(C(O)(C(F)(F)F)C(F)(F)F)cc1 [T091317]
- activity at 1 µM [21]: 380%

SMILES: CN(CCOc1ccc(CC2SC(=O)NC2=O)cc1)c1ccccn1 (stereo not given)
- Activity (Homo sapiens [26]): 224%
